Measurements published in ChEMBL document CHEMBL5257157, “Biological evaluation of novel amidino substituted coumarin-benzazole hybrids as promising therapeutic agents” (RSC Med Chem, 2023).
pEC50, pIC50: −log10 of the molar value.

What was measured:
[1] = tested on: CCRF-CEM; test: Antiproliferative activity against human CEM cells assessed as inhibition of cell growth; assay type: functional, cell-based
[2] = tested on: Influenza B virus; test: Antiviral activity against influenza B virus infected in dog MDCK cells assessed as inhibition of virus-induced cytopathogenic effect incubated for 3 to 7 days by MTS assay; assay type: functional, organism-based
[3] = Antiviral activity against HCoV-NL63 infected in human Huh-7 cells assessed as inhibition of virus-induced cytopathogenic effect incubated for 3 to 7 days by MTS assay; assay type: functional, cell-based; details: Human coronavirus NL63, Huh-7
[4] = Cytotoxicity against human HEL 299 cells assessed as inhibition of cell growth incubated for 72 hrs by CellTiter96 Aqueous One Solution cell proliferation assay; assay type: toxicity, cell-based
[5] = tested on: CAPAN-1; test: Antiproliferative activity against human CAPAN-1 cells assessed as inhibition of cell growth incubated for 72 hrs by CellTiter96 Aqueous One Solution cell proliferation assay; assay type: functional, cell-based; details: CAPAN-1, 72 h
[6] = tested on: Human alphaherpesvirus 1; test: Antiviral activity against HSV-1 KOS infected in human HEL 299 cells assessed as inhibition of virus-induced cytopathogenic effect incubated for 3 to 7 days by MTS assay; assay type: functional, organism-based; details: Human alphaherpesvirus 1, KOS
[7] = tested on: Human coronavirus 229E; test: Antiviral activity against HCoV-229E infected in human HEL 299 cells assessed as inhibition of virus-induced cytopathogenic effect incubated for 3 to 7 days by MTS assay; assay type: functional, organism-based
[8] = tested on: Z-138; test: Antiproliferative activity against human Z138 cells assessed as inhibition of cell growth incubated for 72 hrs by CellTiter96 Aqueous One Solution cell proliferation assay; assay type: functional, cell-based; details: Z-138, 72 h
[9] = tested on: Sindbis virus; test: Antiviral activity against Sindbis virus infected in human Huh-7 cells assessed as inhibition of virus-induced cytopathogenic effect incubated for 3 to 7 days by MTS assay; assay type: functional, organism-based
[10] = tested on: HL-60; test: Antiproliferative activity against human HL-60 cells assessed as inhibition of cell growth incubated for 72 hrs by CellTiter96 Aqueous One Solution cell proliferation assay; assay type: functional, cell-based; details: HL-60, 72 h
[11] = tested on: Influenza A virus; test: Antiviral activity against influenza virus H3N2 infected in dog MDCK cells assessed as inhibition of virus-induced cytopathogenic effect incubated for 3 to 7 days by MTS assay; assay type: functional, organism-based
[12] = tested on: Yellow fever virus; test: Antiviral activity against Yellow fever virus 17D infected in human Huh-7 cells assessed as inhibition of virus-induced cytopathogenic effect incubated for 3 to 7 days by MTS assay; assay type: functional, organism-based
[13] = tested on: Huh-7; test: Cytotoxicity against human Huh-7 cells assessed as inhibition of cell growth incubated for 72 hrs by CellTiter96 Aqueous One Solution cell proliferation assay; assay type: functional
[14] = Cytotoxicity against dog MDCK cells assessed as inhibition of cell growth incubated for 72 hrs by CellTiter96 Aqueous One Solution cell proliferation assay; assay type: toxicity, cell-based, Canis lupus familiaris
[15] = tested on: Influenza A virus; test: Antiviral activity against influenza virus H1N1 infected in dog MDCK cells assessed as inhibition of virus-induced cytopathogenic effect incubated for 3 to 7 days by MTS assay; assay type: functional, organism-based
[16] = tested on: Human coronavirus OC43; test: Antiviral activity against HCoV-OC43 infected in human HEL 299 cells assessed as inhibition of virus-induced cytopathogenic effect incubated for 3 to 7 days by MTS assay; assay type: functional, organism-based; details: Betacoronavirus 1, HEL 299
[17] = tested on: Zika virus; test: Antiviral activity against Zika virus Mr776 infected in human Huh-7 cells assessed as inhibition of virus-induced cytopathogenic effect incubated for 3 to 7 days by MTS assay; assay type: functional, organism-based; details: Mr776, Huh-7
[18] = tested on: Respiratory syncytial virus; test: Antiviral activity against RSV infected in human HEL 299 cells assessed as inhibition of virus-induced cytopathogenic effect incubated for 3 to 7 days by MTS assay; assay type: functional, organism-based
[19] = Antiproliferative activity against human DND41 cells assessed as inhibition of cell growth incubated for 72 hrs by CellTiter96 Aqueous One Solution cell proliferation assay; assay type: functional, cell-based; details: DND41, 72 h
[20] = tested on: NCI-H460; test: Antiproliferative activity against human NCI-H460 cells assessed as inhibition of cell growth incubated for 72 hrs by CellTiter96 Aqueous One Solution cell proliferation assay; assay type: functional, cell-based; details: NCI-H460, 72 h
[21] = tested on: LN-229; test: Antiproliferative activity against human LN-229 cells assessed as inhibition of cell growth incubated for 72 hrs by CellTiter96 Aqueous One Solution cell proliferation assay; assay type: functional, cell-based; details: LN-229, 72 h
[22] = Antioxidant activity assessed as ABTS radical scavenging activity incubated for 5 mins by absorbance based microplate reader analysis; assay type: functional
In short: (§1)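 Pure compounds tested in three colorimetric antioxidant assays, each run alongside the reference BHT. […] ABTS: direct reaction with ABTS•+ radical cation, reported as IC50. DPPH: scavenging of the stable DPPH radical by proton or electron donation, reported as IC50. FRAP: reducing power, expressed as mmolFe2+/mmolC.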

[23] = tested on: K562; test: Antiproliferative activity against human K562 cells assessed as inhibition of cell growth incubated for 72 hrs by CellTiter96 Aqueous One Solution cell proliferation assay; assay type: functional, cell-based; details: K562, 72 h
[24] = Antioxidant activity assessed as reduction of Fe3+ complex to Fe2+ analogue by measuring mmolFe2+/mmolc by FRAP assay; assay type: functional; in short: as §1
[25] = Antioxidant activity assessed as DPPH radical scavenging activity incubated for 5 mins by absorbance based microplate reader analysis; assay type: functional; in short: as §1

SMILES | pEC50 [2] | pEC50 [3] | CC50 at 72 h [4] | pIC50 [5] | pEC50 [6] | pEC50 [7] | pIC50 [8] | pEC50 [9] | pIC50 [10] | pEC50 [11] | pEC50 [12] | CC50 [13] | CC50 at 72 h [14] | pEC50 [15] | pEC50 [16] | pEC50 [17] | pEC50 [18] | pIC50 [19] | pIC50 [20] | pIC50 [21] | also measured
CCN(CC)c1ccc2cc(-c3nc4ccccc4[nH]3)c(=N)oc2c1 | – | – | – | – | – | – | – | – | – | – | – | – | – | – | – | – | – | – | – | – | pIC50 [1]: 7.23
CCN(CC)c1ccc2cc(-c3nc4ccc(C5=NCCN5)cc4s3)c(=O)oc2c1 | < 4.00 | < 4.00 | > 100 µM | 4.09 | 4.32 | < 4.00 | 4.95 | < 4.00 | < 4.00 | < 4.00 | < 4.00 | 54.2 µM | 64.2 µM | < 4.00 | 4.16 | < 4.00 | < 4.00 | 4.99 | < 4.00 | < 4.00 | pIC50 [22]: 2.66; pIC50 [23]: 4.18; Activity [24]: 2.84 mmol/mmol
Cc1ccc2oc(=O)c(-c3nc4cc(C5=NCCN5)ccc4[nH]3)c(Cl)c2c1 | < 4.00 | < 4.00 | 77 µM | 4.99 | < 4.00 | < 4.00 | 5.19 | < 4.00 | 4.67 | < 4.00 | < 4.00 | < 0.8 µM | 10 µM | < 4.00 | < 4.00 | < 4.00 | < 4.00 | 5.24 | 4.50 | 5.04 | pIC50 [25]: 3.72; pIC50 [22]: 3.46; pIC50 [23]: 5.00; Activity [24]: 47.1 mmol/mmol
CC(N)C12CC3CC(CC(C3)C1)C2 (configuration not stated) [RIMANTADINE] | < 4.00 | – | – | – | – | – | – | – | – | 7.30 | – | – | > 100 µM | 5.30 | – | – | – | – | – | – | –
Cc1ccc2oc(=O)c(-c3nc4cc(C5=NCCCN5)ccc4[nH]3)c(Cl)c2c1 | < 4.00 | < 4.00 | > 100 µM | 4.14 | < 4.00 | < 4.00 | 4.32 | < 4.00 | 4.19 | < 4.00 | < 4.00 | 78.7 µM | 77.1 µM | < 4.00 | 4.13 | < 4.00 | 4.19 | 4.77 | < 4.00 | < 4.00 | pIC50 [25]: 3.28; pIC50 [22]: 3.34; pIC50 [23]: < 4.00; Activity [24]: 47.8 mmol/mmol
CCN(CC)c1ccc2cc(-c3nc4cc(C5=NCCCN5)ccc4[nH]3)c(=O)oc2c1 | < 4.00 | < 4.00 | > 100 µM | 4.18 | < 4.00 | < 4.00 | 4.17 | < 4.00 | 4.20 | < 4.00 | 4.14 | > 100 µM | 43.4 µM | < 4.00 | < 4.00 | 4.11 | 4.13 | 4.97 | < 4.00 | 4.01 | pIC50 [25]: 3.21; pIC50 [22]: 3.96; pIC50 [23]: 4.20; Activity [24]: 28.8 mmol/mmol
O=c1oc2ccc(Br)cc2c(Cl)c1-c1nc2cc(C3=NCCCN3)ccc2[nH]1 | 5.05 | < 4.00 | > 100 µM | 4.27 | < 4.00 | < 4.00 | 4.28 | 4.23 | < 4.00 | 4.29 | 4.95 | > 100 µM | > 100 µM | 4.36 | 4.11 | 5.03 | 4.13 | 4.31 | < 4.00 | < 4.00 | pIC50 [25]: 3.96; pIC50 [22]: 3.44; pIC50 [23]: 4.23; Activity [24]: 95.1 mmol/mmol
COc1cc([C@@H]2c3cc4c(cc3[C@@H](O[C@@H]3O[C@@H]5CO[C@@H](C)O[C@H]5[C@H](O)[C@H]3O)[C@H]3COC(=O)[C@H]23)OCO4)cc(OC)c1O [ETOPOSIDE] | – | – | – | 5.84 | – | – | 6.07 | – | 6.38 | – | – | – | – | – | – | – | – | 5.55 | 5.44 | 6.37 | pIC50 [23]: 5.75
O=c1oc2ccccc2c(Cl)c1-c1nc2cc(C3=NCCCN3)ccc2[nH]1 | < 4.00 | < 4.00 | 87.4 µM | 4.16 | < 4.00 | < 4.00 | 4.35 | < 4.00 | 4.27 | < 4.00 | < 4.00 | 61.7 µM | 81.7 µM | < 4.00 | < 4.00 | < 4.00 | < 4.00 | 4.72 | < 4.00 | < 4.00 | pIC50 [25]: 4.15; pIC50 [22]: 3.54; pIC50 [23]: < 4.00; Activity [24]: 38.3 mmol/mmol
O=c1[nH]c(=O)n([C@H]2C[C@H](O)[C@@H](CO)O2)cc1/C=C/Br [BRIVUDINE] | – | – | > 100 µM | – | 7.30 | – | – | – | – | – | – | – | – | – | – | – | – | – | – | – | –
Cc1cc(C(C)(C)C)c(O)c(C(C)(C)C)c1 [BUTYLATED HYDROXYTOLUENE] | – | – | – | – | – | – | – | – | – | – | – | – | – | – | – | – | – | – | – | – | pIC50 [25]: 4.60; pIC50 [22]: 3.74
CC(=O)N[C@H]1[C@H]([C@H](O)[C@H](O)CO)OC(C(=O)O)=C[C@@H]1NC(=N)N [ZANAMIVIR] | 7.30 | – | – | – | – | – | – | – | – | 4.77 | – | – | > 100 µM | 7.00 | – | – | – | – | – | – | –
NC(=O)c1ncn([C@@H]2O[C@H](CO)[C@@H](O)[C@H]2O)n1 [RIBAVIRIN] | 5.55 | < 3.60 | > 250 µM | – | – | 4.08 | – | – | – | 5.40 | < 3.60 | 8.9 µM | 67 µM | 4.98 | – | < 3.60 | 4.97 | – | – | – | –
CCC(CC)COC(=O)[C@H](C)N[P@](=O)(OC[C@H]1O[C@@](C#N)(c2ccc3c(N)ncnn23)[C@H](O)[C@@H]1O)Oc1ccccc1 [REMDESIVIR] | – | 7.52 | > 10 µM | – | – | 7.22 | – | < 5.00 | – | – | 5.21 | > 10 µM | – | – | 7.22 | 6.15 | 7.52 | – | – | – | –
O=c1oc2ccccc2c(Cl)c1-c1nc2cc(C3=NCCN3)ccc2[nH]1 | < 4.00 | < 4.00 | 99.5 µM | 4.00 | < 4.00 | < 4.00 | 4.30 | < 4.00 | 4.25 | < 4.00 | < 4.00 | 85 µM | 92.1 µM | < 4.00 | < 4.00 | < 4.00 | < 4.00 | 4.44 | < 4.00 | < 4.00 | pIC50 [25]: 3.36; pIC50 [22]: 3.43; pIC50 [23]: < 4.00; Activity [24]: 35.1 mmol/mmol
CCN(CC)c1ccc2cc(-c3nc4cccnc4s3)c(=N)oc2c1 | – | – | – | – | – | – | – | – | – | – | – | – | – | – | – | – | – | – | – | – | pIC50 [1]: 6.77
O=c1oc2ccc(Br)cc2c(Cl)c1-c1nc2cc(C3=NCCN3)ccc2[nH]1 | < 4.00 | < 4.00 | 51.6 µM | 4.52 | < 4.00 | < 4.00 | 5.19 | < 4.00 | 4.30 | < 4.00 | < 4.00 | 2.3 µM | 59 µM | 4.79 | < 4.00 | < 4.00 | < 4.00 | 5.21 | < 4.00 | 4.39 | pIC50 [25]: 3.89; pIC50 [22]: 3.59; pIC50 [23]: 5.01; Activity [24]: 130 mmol/mmol
